{
  "source": "paper PMC4807855",
  "about": "(Bioorganic & medicinal chemistry, 2014)",
  "key": {"PfENR [1]": {"biological_target": "T1, PfENR (Plasmodium falciparum, UniProt Q9BJJ9)", "test": "PfENR substrate kinetics", "assay_type": "biochemical", "details": "without NAD+ preincubation; for Km / kcat: substrate varied, other substrate held constant"}, "PfENR [2]": {"biological_target": "T1, PfENR", "test": "PfENR continuous inhibition assay", "assay_type": "biochemical", "details": "for PfENR inhibition in real-time assay: 25 μM of each candidate inhibitor, with and without NAD+ preincubation"}, "PfENR [3]": {"biological_target": "T1, PfENR", "test": "Reversibility of celastrol binding", "assay_type": "biochemical", "details": "incubation at 5 times the IC50 (15 μM), 45 min, 25 °C"}, "[4]": {"biological_target": "iodoacetamide-treated PfENR (Plasmodium falciparum, UniProt Q9BJJ9)", "test": "Celastrol inhibition of iodoacetamide-treated PfENR", "assay_type": "biochemical", "details": "celastrol 50 μM", "procedure,_shortened": "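PfENR alkylated with 1 mM iodoacetamide in 100 mM ammonium bicarbonate, 60 min, 25 °C, dark; excess reagent removed by desalting column. Treated enzyme preincubated 45 min at 25 °C with test compound (final 50 μM), 50 μM NAD+, 20 mM Tris/HCl pH 7.4, 150 mM NaCl and 0.01% Triton-X. Activity tested with and without DMSO (5% of volume).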"}, "[5]": {"tested_on": "whole-cell blood-stage P. falciparum", "details": "at 1 μM, cell culture; ref 33 (printed 32); cited from earlier work"}, "[6]": {"tested_on": "chloroquine-sensitive P. falciparum NF", "details": "read-out: whole-cell IC50; cited from earlier work"}, "[7]": {"test": "Solubility under assay conditions", "assay_type": "physicochemical", "details": "PfENR assay reaction mixture"}, "PfENR [8]": {"biological_target": "T1, PfENR", "details": "cited from earlier work"}},
  "note": "Counter-ions that a name gives are not always drawn.",
  "data": [
    {"molecule": "NC(=O)C1=CN([C@@H]2O[C@H](COP(=O)(O)OP(=O)(O)OC[C@H]3O[C@@H](n4cnc5c(N)ncnc54)[C@H](O)[C@@H]3O)[C@@H](O)[C@H]2O)C=CC1", "note": "[NADH]", "values": [
      {"measurement": "Km", "setting": "PfENR [1]", "result": "240 ± 40", "unit": "µM"},
      {"measurement": "kcat", "setting": "PfENR [1]", "result": "3.8 ± 1.0", "unit": "s⁻¹"}
    ]},
    {"molecule": "C/C=C/C/C=C/CCC(=O)[C@H]1O[C@H]1C(N)=O", "note": "[cerulenin (CR), cerulenin]", "values": [
      {"measurement": "PfENR inhibition in real-time assay", "setting": "PfENR [2]", "result": "no PfENR inhibition"}
    ]},
    {"molecule": "CC1=C(O)C(=O)C=C2C1=CC=C1[C@@]2(C)CC[C@@]2(C)[C@@H]3C[C@](C)(C(=O)O)CC[C@]3(C)CC[C@]12C", "note": "[compound 1, celastrol]", "values": [
      {"measurement": "IC50 against PfENR (summary statement)", "setting": "PfENR [2]", "result": "low-micromolar range"},
      {"measurement": "Ki", "setting": "PfENR [2]", "result": 5.3, "unit": "µM"},
      {"measurement": "IC50", "setting": "PfENR [2]; IC50, PfENR inhibition, in the presence of 0.01% Triton-X", "result": 3.4, "unit": "µM"},
      {"measurement": "IC50", "setting": "PfENR [2]; IC50 against PfENR (summary statement)", "result": "~5", "unit": "µM"},
      {"measurement": "IC50", "setting": "PfENR [2]; average IC50, PfENR inhibition, with NAD+ preincubation (50 μM, 45 min, 25 °C)", "result": 5.9, "unit": "µM"},
      {"measurement": "IC50", "setting": "PfENR [2]; average IC50, PfENR inhibition, without NAD+ preincubation", "result": 4.7, "unit": "µM"},
      {"measurement": "inhibition mechanism", "setting": "PfENR [2]; varied crotonyl-CoA at fixed NADH", "result": "noncompetitive inhibition"},
      {"measurement": "PfENR activity after incubation with inhibitor and 100-fold dilution", "setting": "PfENR [3]", "result": "identical to the DMSO control"},
      {"measurement": "inhibition of iodoacetamide-treated PfENR", "setting": "[4]", "result": "comparable to that of the untreated protein"},
      {"measurement": "growth inhibition of whole-cell blood-stage P. falciparum", "setting": "[5]", "result": "≥ 70", "unit": "%"},
      {"measurement": "IC50", "setting": "[6]", "result": 560, "unit": "µM"}
    ]},
    {"molecule": "CC[C@@]1(O)C[C@H](O[C@H]2C[C@H](N(C)C)[C@H](O[C@H]3C[C@H](O)[C@H](O[C@H]4CCC(=O)[C@H](C)O4)[C@H](C)O3)[C@H](C)O2)c2c(cc3c(c2O)C(=O)c2c(O)cccc2C3=O)[C@H]1C(=O)OC", "note": "[compound 2, aclacinomycin A (aclarubicin)]", "values": [
      {"measurement": "PfENR inhibition in real-time assay", "setting": "PfENR [2]", "result": "increase in absorbance relative to the DMSO and cerulenin controls"},
      {"measurement": "solubility", "setting": "[7]", "result": "≤ 25", "unit": "µM"}
    ]},
    {"molecule": "CC(C)=CCC[C@]1(C)C=Cc2c(O)c3c(c(CC=C(C)C)c2O1)O[C@]12C(=C[C@@H]4C[C@H]1C(C)(C)O[C@@]2(C/C=C(/C)C(=O)O)C4=O)C3=O", "note": "[compound 4, gambogic acid]", "values": [
      {"measurement": "PfENR inhibition in real-time assay", "setting": "PfENR [2]", "result": "no ENR inhibition"}
    ]},
    {"molecule": "C/C=C/C(=O)SCCNC(=O)CCNC(=O)[C@H](O)C(C)(C)COP(=O)(O)OP(=O)(O)OC[C@H]1O[C@@H](n2cnc3c(N)ncnc32)[C@H](O)[C@@H]1OP(=O)(O)O", "note": "[crotonyl-CoA, crotonyl coenzyme A trilithium salt]", "values": [
      {"measurement": "Km", "setting": "PfENR [1]", "result": "170 ± 60", "unit": "µM"},
      {"measurement": "kcat", "setting": "PfENR [1]", "result": "1.0 ± 0.2", "unit": "s⁻¹"},
      {"measurement": "kcat/Km ratio", "setting": "PfENR [1]", "result": "6.0 ± 1.1", "unit": "s⁻¹ mM⁻¹"}
    ]},
    {"molecule": "Oc1cc(Cl)ccc1Oc1ccc(Cl)cc1Cl", "note": "[triclosan (TCL), triclosan]", "values": [
      {"measurement": "PfENR inhibition in real-time assay", "setting": "PfENR [2]", "result": "no change in NADH consumption"},
      {"measurement": "PfENR inhibitor potency (literature)", "setting": "PfENR [8]", "result": "picomolar"}
    ]},
    {"molecule": "dihydroergotoxine [compound 3]", "values": [
      {"measurement": "PfENR inhibition in real-time assay", "setting": "PfENR [2]", "result": "no ENR inhibition"}
    ]}
  ]
}
